ChEMBL document CHEMBL1133421, “Novel peptidomimetic hematoregulatory compounds” (2000)

Tested on: Murine stromal cell line
Assay: In vitro ability to induce a hematopoietic synergistic factor from a murine stromal cell line at 0.10 ug/mL; Not Detected
Format: functional, cell-based
Details: Mus musculus
Outline: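 Murine stromal cell line C6.4 exposed to test compounds at 0.10, 1.0 and 10.0 µg/mL. Stromal supernatants then assayed for induced hematopoietic synergistic factor (HSF) activity in a murine bone marrow CFU-GM colony assay. Reference peptide included in every assay at 1.0 µg/mL as positive control.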

## O=C(CCNC(=O)[C@H](CO)NC(=O)c1ccc[nH]1)Nc1ccc(NC(=O)CCNC(=O)[C@H](CO)NC(=O)c2ccc[nH]2)cc1
  HSF release: Not detected
